Bioassay records as filed in PubChem BioAssay.
Only some compounds are listed: those with a hit (about 1.2% of all), similar ones and a draw of the others.
Redox H2O2 prof: compounds producing H2O2 with reducing agent – biochemical, NIH compound library profiling, artefact control for MLSCN library redox annotation, primary screen; activation, % at 10 µM; AID 878; actives 0.03% (n = 200,000); DTT-dependent redox cycling H2O2, phenol red/HRP absorbance; 100% = 100 µM peroxide control, 0% = buffer;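 active = activation of at least 50% relative to the plate's high and low controls in the primary single-dose screen; inactive = activation below 50%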;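 also: compound incubated with DTT at 0.8 mM final as the reducing agent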
Efa HMGR inh: inhibitors of class II HMG-CoA reductase from Enterococcus faecalis; inhibition, % at 10 µM; purified E. faecalis HMGR, NADPH absorbance 340 nm kinetic; actives 0.41% (n = 190,000); AID 1066;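 active = inhibition above a set limit, the median over all tested compounds plus 3 SD, cut at about 9.5% in these data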;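 also: enzyme runs in reverse so mevalonate oxidation gives rising NADPH absorbance; 0% = complete reaction with DMSO and 100% = background rate lacking mevalonate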
PMI activator: phosphomannose isomerase (human) activation. P34949. purified human PMI, coupled resazurin fluorescence, 20 min; stronger effect = higher value; 1 = vehicle control, 0 substrate-free wells. activation factor at 20 µM. actives 0.005% (n = 190,000). AID 1214;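 active = activation factor of 2 or more at 20 µM, relative to plate controls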
Target sequence (P34949 whole entry, looked up): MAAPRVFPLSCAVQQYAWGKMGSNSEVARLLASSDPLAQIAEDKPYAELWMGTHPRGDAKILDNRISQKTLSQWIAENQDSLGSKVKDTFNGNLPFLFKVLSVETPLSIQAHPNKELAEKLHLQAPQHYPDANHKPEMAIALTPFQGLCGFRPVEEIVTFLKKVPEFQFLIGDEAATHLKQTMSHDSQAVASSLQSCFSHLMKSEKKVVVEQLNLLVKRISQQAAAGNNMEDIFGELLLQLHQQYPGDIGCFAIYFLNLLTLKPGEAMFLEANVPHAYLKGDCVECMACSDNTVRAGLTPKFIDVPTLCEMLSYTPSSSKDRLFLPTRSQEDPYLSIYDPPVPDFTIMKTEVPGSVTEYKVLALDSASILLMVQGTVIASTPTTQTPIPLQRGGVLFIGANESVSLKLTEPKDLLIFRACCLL
Diaphorase act: activates diaphorase or chemically reduces, flagging diaphorase assay artifacts | actives 0.005% (n = 190,000) | AID 1229 | Diaphorase/resazurin coupled assay, resorufin fluorescence, 16 min; stronger effect = higher value; 1 = vehicle wells, 0 = NADH-free wells | activation factor at 20 µM;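 active = diaphorase activity raised at least twofold by the compound at 20 µM; inactive = activation factor below 2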
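Assay system: bacterial diaphorase enzyme (C. kluyveri) / Input: enzyme 0.07 U/mL final / Medium: 50 mM HEPES pH 7.4 with 4.542 mM MgCl2, 0.005% Tween 20 / Doses: single compound dose of 20 µM, 1% DMSO final / Incubation: 16 min enzyme reaction, ambient temperature / Signal: fluorescence, excitation 544 nm and emission 590 nm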
NCF1 inh: inhibitors of human p47phox binding; P14598; p47phox/p22phox peptide binding, fluorescence polarization, 2 h; inhibition, % at 24.7 µM; actives 0.53% (n = 220,000);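 active = inhibition above about 30%, limit read from the data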;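 also: 0% = p47phox with labelled peptide and 100% = labelled peptide alone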
PMI act satM6P: activators of human phosphomannose isomerase at near-saturating mannose 6-phosphate; P34949; coupled PMI enzyme assay, resazurin fluorescence, 20 min; stronger effect = higher value; 1 = untreated enzyme, 0 = substrate-free blank; activation factor at 20 µM; actives 0.34% (n = 190,000); AID 1216;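 active = activation factor of 2 or more at 20 µM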
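Test system: human PMI in coupled enzyme assay; Input: PMI at 15 ng/mL final; Medium: HEPES buffer, pH 7.4; Schedule: 20 min incubation at room temperature; Technique: resorufin fluorescence at Ex 544/Em 590 nm; Compound: 20 µM single dose; Probe or stimulus: Near-saturating mannose-6-phosphate, 1.0 mM.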
* hit, by the source's call; . = no result shown.

SMILES	Redox H2O2 prof	Efa HMGR inh	PMI activator	Diaphorase act	NCF1 inh	PMI act satM6P
NC(N)=N/N=C/c1ccc(OCc2ccc(Cl)cc2)cc1	1.3	0.6	1.1	1.5	53.5*	1.1
O=C1CC(NNc2ccccc2)C(=O)N1c1ccccc1 (stereo not given)	0.1	6.4	1.7	1	-6.3	2.5*
Cc1ccc(N/N=C(\C#N)C(N)=S)c(C)c1	0.2	7.2	1.8	1.1	-3.3	3*
O=C(COC(=O)CCN1C(=O)c2ccccc2C1=O)Nc1ccc(S(=O)(=O)N2CCCC2)cc1	0.4	0.6	1	0.8	-0.8	1
O=C(NCCN1CCN(c2ccccc2)CC1)c1ccc2c(c1)[nH]c(=S)n1c3ccccc3nc21	-0.5	9.6*	1.2	0.9	6.0	1.2
COc1ccc(NCc2nnc(SCCN3CCCCC3)n2-c2ccc(C)cc2)cc1	0.6	17.4*	1	1	-23.2	0.9
Cc1nn(C)cc1C1Nc2ccccc2C(=O)N1O (stereo not given)	0.4	-2.6	1.8	1	-10.0	2.2*
Nc1c(C(=O)c2ccc(Br)cc2)oc2ccccc12	-0.1	-2.9	1.3	1	-7.1	1.3
O=C(Nc1nccs1)c1ccc(CSc2nnnn2-c2ccccc2)cc1	1.4	11.3*	1	0.9	-17.5	1.1
COc1cc(NC(=S)NC(=O)c2ccco2)ccc1NC(=O)C(C)C	-0.4	-6.2	1	0.9	-0.5	1
Cc1ccccc1OCCn1cnc2c(N)ncnc21	0.3	4.2	1.3	1.1	40.9*	1.3
CCOc1ccc(NC(=O)c2ccccc2OCC(=O)c2ccccc2)cc1	0.0	-1.1	0.9	0.8	1.4	0.9
O=C(Nc1ccc(F)cc1F)Nc1ccc(F)cc1F	-1.0	-3.0	1	1	-5.1	1
CCC(C)c1ccc(NC(=S)NC(C)C2CCCO2)cc1 (stereo not given)	0.0	-4.3	1	1	.	0.8
CC1(C)CC2CC(C)(CN2C(=O)c2ccc([N+](=O)[O-])cc2[N+](=O)[O-])C1 (stereo not given)	-0.8	-6.2	1.1	0.9	-4.5	1
CCCC(=O)c1ccc(O)cc1O	.	.	.	.	-15.6	.
CSc1cccc(NC(=S)N(CCCN2CCC(C)CC2)Cc2cccs2)c1	-0.2	-6.5	1	0.8	-14.4	0.9
Cn1c2ccccc2c(=O)c2c(=O)n(C3CCCCCC3)c(C3CCCCC3)nc21	0.8	-2.3	1	0.7	45.0*	1.1
Cc1ccc(C(=O)NN2C(=O)C3C4C=CC(C5CC45)C3C2=O)cc1 (stereo not given)	-0.2	10.8*	1	0.9	-3.2	0.9
C/C(=C\c1ccccc1)C(=O)NCc1ccco1	-1.2	-1.6	1.1	1	-6.5	1
O=C(Cc1cccs1)N(Cc1cccs1)C1(C(=O)NC2CCCC2)CCCCC1	0.3	-1.3	0.9	1	-0.3	1
Cc1ccc(NC(=O)/C(=C\c2ccc([N+](=O)[O-])cc2)NC(=O)c2ccccc2)cc1	-4.4	-4.9	1.1	1.1	-7.8	1.1
Cc1ccc(C)c(N=C2CCCN2Cc2ccccc2)c1C#N	0.6	12.9*	1	1	-7.1	1
C/C(=N\Nc1ccccc1Cl)c1ccc(-n2ccnc2)cc1	-0.6	-0.8	1.7	1.2	-0.1	2.7*
O=C(NC12CC3CC(CC(C3)C1)C2)OCCNC1CCCCC1	.	.	.	.	-1.3	.
C/C(=N\Nc1ccc(Cl)cc1)c1ccccn1	-0.4	2.4	1.7	0.8	-6.8	2.1*
c1coc(-c2nnc(-c3ccc4c(c3)OCO4)o2)c1	0.7	-3.7	1	0.9	-11.9	1
COc1ccccc1-c1nc(C#N)c(NCc2ccc(F)cc2)o1	-0.7	0.8	0.9	0.8	-7.1	0.9
CCN(Cc1ccncc1)Cc1c(O)ccc2cc(Br)ccc12	-0.2	15.4*	0.6	0.7	13.8	0.4
CCOc1ccc(/C=N/NC(=O)Cc2cccs2)cc1	.	.	.	.	-9.6	.
